Experimental data from different studies.
Target: Myosin light chain kinase family member 4 (MYLK4, Homo sapiens, UniProt Q86YV6)
One construct used (Q86YV6 1-388): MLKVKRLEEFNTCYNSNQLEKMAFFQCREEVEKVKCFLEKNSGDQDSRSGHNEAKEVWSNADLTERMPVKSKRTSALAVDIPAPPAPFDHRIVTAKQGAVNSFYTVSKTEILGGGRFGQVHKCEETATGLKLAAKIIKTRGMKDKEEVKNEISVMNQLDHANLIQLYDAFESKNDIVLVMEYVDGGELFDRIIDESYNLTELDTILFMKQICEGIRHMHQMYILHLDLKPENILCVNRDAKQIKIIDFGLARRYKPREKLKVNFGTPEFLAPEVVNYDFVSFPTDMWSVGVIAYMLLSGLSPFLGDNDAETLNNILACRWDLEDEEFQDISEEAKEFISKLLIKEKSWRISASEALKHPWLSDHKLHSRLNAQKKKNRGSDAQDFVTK

For O=C(c1ccc(Nc2ncc(Cl)c(-c3ccc(Cl)s3)n2)cc1)N1CCC(N2CCCC2)CC1, the remaining binding was 0% (binding, competition with immobilised ligand; 1 µM).
CNC(=O)[C@@H]1CC[C@@H](n2c(-c3ccc4cnccc4c3)nc3ccc(C(=O)NCc4cccc(C(N)=O)c4)cc32)C1 has a remaining binding of 100% (binding, competition with immobilised ligand; 1 µM).
For CCC(=O)N[C@@H]1CC[C@H](C(=O)N(C)c2ccc(-c3nc4ccccc4o3)cc2)C1, the remaining binding was 100% (cell-free assay, competition with immobilised ligand; 1 µM).
N[C@H]1CCN(c2nccc(-c3cnn4ncccc34)n2)C1 has a remaining binding of 100% (binding; 1 µM).
The remaining binding of C[C@H](c1cccc(C#N)c1)n1cc(Cl)cc(C(N)=O)c1=N is reported as 100% (cell-free assay, competition with immobilised ligand; 1 µM).
For CN(C)c1nccc(-c2cnn3ncccc23)n1, the remaining binding was 88% (binding; 1 µM).
CCN1CCN(Cc2ccc(C(=O)Nc3ccc(C)c(Oc4ccc5c(c4)CC(=O)N5)c3)cc2C(F)(F)F)CC1 has a remaining binding of 84% (binding, competition with immobilised ligand; 1 µM).
The remaining binding of O=S(=O)(NC1CCC(c2cc(F)ccc2F)(S(=O)(=O)c2ccc(Cl)cc2)CC1)C(F)(F)F (stereo not shown) is reported as 100% (cell-free assay, competition with immobilised ligand; 1 µM).
C[C@@H]1CCN(c2nccc(-c3cnn4ncccc34)n2)C1 gave a remaining binding of 100% (binding; 1 µM).
With O=C(NCCCN1CCOCC1)c1ccc(Nc2nccc(-c3cc4ccccc4s3)n2)cc1 the remaining binding was 0.1% (binding, competition with immobilised ligand; 1 µM).
The remaining binding of CNC(=O)Nc1ccc2c(c1)CC[C@@]21OC(=O)N(CC(=O)N(Cc2ccc(F)cc2)[C@@H](C)C(F)(F)F)C1=O is reported as 70% (cell-free assay, competition with immobilised ligand; 1 µM).
With O=C(NCC1CCOCC1)c1n[nH]cc1NC(=O)c1c(F)cccc1F the remaining binding was 100% (binding, competition with immobilised ligand; 1 µM).
With COc1cnc(Nc2cccc(S(N)(=O)=O)c2)nc1N1CCN(c2ccccc2)C(=O)C1 the remaining binding was 100% (binding, competition with immobilised ligand; 1 µM).
c1cnn2ncc(-c3ccnc(N4CCC45COC5)n3)c2c1 has a remaining binding of 78% (binding; 1 µM).
The remaining binding of CS(=O)(=O)N1CCCC(NC(=O)[C@H](CCC2CCCCC2)NC(=O)c2ccc(CNc3ncnc4c3nnn4-c3ccccc3)cc2)C1 (stereo partly shown) is reported as 100% (cell-free assay, competition with immobilised ligand; 0.1 µM).
COc1ncc2cc3ccccc3nc2c1C#N has a remaining binding of 93% (cell-free assay, competition with immobilised ligand; 5 µM).
With COc1ccc2c(c1)O[C@@H](c1ccc(OC)c(OC)c1)C[C@H]2NC(=O)C1(c2ccc3c(c2)OC(F)(F)O3)CC1 the remaining binding was 97% (cell-free assay, competition with immobilised ligand; 1 µM).
O=C(c1ccc(Nc2ncc(Cl)c(-c3cc4ccccc4s3)n2)cc1)N1CCC(N2CCCC2)CC1 has a remaining binding of 0.1% (binding, competition with immobilised ligand; 1 µM).
The remaining binding of CN(C)c1ncc(F)c(-c2cnn3ncccc23)n1 is reported as 100% (binding; 1 µM).
